{
  "source": "ChEMBL document CHEMBL3853298",
  "about": "“Total synthesis and in vitro bioevaluation of clavaminols A, C, H & deacetyl clavaminol H as potential chemotherapeutic and antibiofilm agents” (Eur J Med Chem, 2016)",
  "key": {"Bacillus subtilis [1]": {"tested_on": "Bacillus subtilis", "assay": "Antibacterial activity against Bacillus subtilis MTCC 121 after 24 hrs by well diffusion method", "format": "functional", "settings": "MTCC 121, 24 h", "how_it_was_run": "(§1)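 Bacteria spread (0.1 mL suspension) on Mueller-Hinton agar; 6.0 mm wells loaded with compound over a 250 to 0.48 per-well dose range, methanol as negative control. Incubated 24 h at 37 °C. MIC taken as the lowest concentration still giving an inhibition zone. Duplicates, mean reported.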"}, "Candida albicans [2]": {"tested_on": "Candida albicans", "assay": "Antifungal activity against Candida albicans MTCC 3018 after 24 hrs by well diffusion method", "format": "functional", "settings": "MTCC 3018, 24 h", "how_it_was_run": "(§2)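 Candida/Issatchenkia lawns (0.1 mL suspension) on Mueller-Hinton agar; 6.0 mm bored wells receive compound across a 250 to 0.48 per-well dose range, methanol as negative control. Plates kept 24 h at 30 °C. MIC is the lowest concentration producing a visible inhibition zone. Duplicate runs, mean values.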"}, "Pseudomonas aeruginosa [3]": {"tested_on": "Pseudomonas aeruginosa", "assay": "Bactericidal activity against Pseudomonas aeruginosa MTCC 2453 after 24 hrs", "format": "functional", "settings": "MTCC 2453, 24 h", "how_it_was_run": "(§3)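 Broth macrodilution in Mueller Hinton broth, compound serially diluted from 150 down to 0. Overnight bacterial culture added to a final 1.5 × 10^8 CFU/mL (0.5 McFarland), 24 h at 37 °C. Suspension then subcultured onto Mueller Hinton agar for 24 h at 37 °C. MBC is the lowest concentration killing the strain. Duplicates.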"}, "Candida albicans [4]": {"tested_on": "Candida albicans", "assay": "Fungicidal activity against Candida albicans MTCC 3017 after 24 hrs", "format": "functional", "settings": "MTCC 3017, 24 h", "how_it_was_run": "(§4)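 Candida grown overnight in Mueller Hinton broth. Compound serially diluted in the same broth from 150 to 0 and inoculated to a final 1.5 × 10^8 CFU/mL (0.5 McFarland), then 24 h at 37 °C. Tube contents plated onto Mueller Hinton agar for 24 h at 37 °C. MFC is the lowest concentration killing the yeast. Duplicates.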"}, "Candida parapsilosis": {"tested_on": "Candida parapsilosis", "assay": "Fungicidal activity against Candida parapsilosis MTCC 1744 after 24 hrs", "format": "functional", "settings": "Lodderomyces parapsilosis, MTCC 1744, 24 h", "how_it_was_run": "(§5)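 Broth dilution in Mueller Hinton broth with serial compound concentrations from […]. Overnight Candida cultures added to a final 1.5 × 10^8 CFU/mL (0.5 McFarland). Incubated 24 h at 37 °C, then 10 µL of each tube plated on Mueller Hinton agar for 24 h at 37 °C. MFC taken as the lowest concentration that kills the strain. Run in duplicate.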"}, "[5]": {"assay": "Cytotoxicity against human SKOV3 cells assessed as cell growth inhibition by MTT assay", "format": "functional, cell-based", "settings": "SK-OV-3"}, "Pseudomonas aeruginosa [6]": {"tested_on": "Pseudomonas aeruginosa", "assay": "Antibacterial activity against Pseudomonas aeruginosa MTCC 2453 after 24 hrs by well diffusion method", "format": "functional", "settings": "MTCC 2453, 24 h", "how_it_was_run": "as §1"}, "Micrococcus luteus [7]": {"tested_on": "Micrococcus luteus", "assay": "Antibacterial activity against Micrococcus luteus MTCC 2470 after 24 hrs by well diffusion method", "format": "functional", "settings": "MTCC 2470, 24 h", "how_it_was_run": "as §1"}, "Pichia kudriavzevii": {"tested_on": "Pichia kudriavzevii", "assay": "Fungicidal activity against Candida krusei MTCC 3020 after 24 hrs", "format": "functional", "settings": "MTCC 3020, 24 h", "how_it_was_run": "as §5"}, "Pseudomonas aeruginosa [8]": {"tested_on": "Pseudomonas aeruginosa", "assay": "Antibiofilm activity against Pseudomonas aeruginosa MTCC 2453 incubated for 24 hrs under static condition by crystal violet staining-based assay", "format": "functional", "how_it_was_run": "(§6)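 Strains grown overnight in tryptone soy broth with 0.5% glucose. Compound (250 to 0) mixed with inoculum at 5 × 10^5 CFU/mL in polystyrene microtiter plates. Non-adherent cells washed off with PBS; wells stained with 0.1% crystal violet, dye solubilised in 95% ethanol, absorbance read at 540 nm. IC50 for 50% biofilm inhibition taken from dose-response curves. Triplicates, mean ± S.D.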"}, "Staphylococcus aureus [9]": {"tested_on": "Staphylococcus aureus", "assay": "Antibiofilm activity against Staphylococcus aureus MLS16 MTCC 2940 incubated for 24 hrs under static condition by crystal violet staining-based assay", "format": "functional", "how_it_was_run": "as §6"}, "Staphylococcus aureus [10]": {"tested_on": "Staphylococcus aureus", "assay": "Bactericidal activity against Staphylococcus aureus MLS16 MTCC 2940 after 24 hrs", "format": "functional", "settings": "MLS16 MTCC 2940, 24 h", "how_it_was_run": "as §3"}, "[11]": {"assay": "Antifungal activity against Candida parapsilosis MTCC 1744 after 24 hrs by well diffusion method", "format": "functional", "how_it_was_run": "as §2"}, "Candida albicans [12]": {"tested_on": "Candida albicans", "assay": "Antifungal activity against Candida albicans MTCC 7315 after 24 hrs by well diffusion method", "format": "functional", "settings": "MTCC 7315, 24 h", "how_it_was_run": "as §2"}, "Candida albicans [13]": {"tested_on": "Candida albicans", "assay": "Fungicidal activity against Candida albicans MTCC 3958 after 24 hrs", "format": "functional", "settings": "MTCC 3958, 24 h", "how_it_was_run": "as §4"}, "Staphylococcus aureus [14]": {"tested_on": "Staphylococcus aureus", "assay": "Antibacterial activity against Staphylococcus aureus MTCC 96 after 24 hrs by well diffusion method", "format": "functional", "settings": "MTCC 96, 24 h", "how_it_was_run": "as §1"}, "Escherichia coli [15]": {"tested_on": "Escherichia coli", "assay": "Antibacterial activity against Escherichia coli MTCC 739 after 24 hrs by well diffusion method", "format": "functional", "settings": "MTCC 739, 24 h", "how_it_was_run": "as §1"}, "Candida albicans [16]": {"tested_on": "Candida albicans", "assay": "Fungicidal activity against Candida albicans MTCC 227 after 24 hrs", "format": "functional", "settings": "MTCC 227, 24 h", "how_it_was_run": "as §4"}, "Candida albicans [17]": {"tested_on": "Candida albicans", "assay": "Antifungal activity against Candida albicans MTCC 3017 after 24 hrs by well diffusion method", "format": "functional", "settings": "MTCC 3017, 24 h", "how_it_was_run": "as §2"}, "Bacillus subtilis [18]": {"tested_on": "Bacillus subtilis", "assay": "Bactericidal activity against Bacillus subtilis MTCC 121 after 24 hrs", "format": "functional", "settings": "MTCC 121, 24 h", "how_it_was_run": "as §3"}, "Raoultella planticola": {"tested_on": "Raoultella planticola", "assay": "Antibiofilm activity against Klebsiella planticola MTCC 530 incubated for 24 hrs under static condition by crystal violet staining-based assay", "format": "functional", "how_it_was_run": "as §6"}, "Micrococcus luteus [19]": {"tested_on": "Micrococcus luteus", "assay": "Antibiofilm activity against Micrococcus luteus MTCC 2470 incubated for 24 hrs under static condition by crystal violet staining-based assay", "format": "functional", "how_it_was_run": "as §6"}, "Nakaseomyces glabratus": {"tested_on": "Nakaseomyces glabratus", "assay": "Fungicidal activity against Candida glabrata MTCC 3019 after 24 hrs", "format": "functional", "settings": "MTCC 3019, 24 h", "how_it_was_run": "as §4"}, "Escherichia coli [20]": {"tested_on": "Escherichia coli", "assay": "Antibiofilm activity against Escherichia coli MTCC 739 incubated for 24 hrs under static condition by crystal violet staining-based assay", "format": "functional", "how_it_was_run": "as §6"}, "Candida albicans [21]": {"tested_on": "Candida albicans", "assay": "Antifungal activity against Candida albicans MTCC 227 after 24 hrs by well diffusion method", "format": "functional", "settings": "MTCC 227, 24 h", "how_it_was_run": "as §2"}, "Candida albicans [22]": {"tested_on": "Candida albicans", "assay": "Fungicidal activity against Candida albicans MTCC 7315 after 24 hrs", "format": "functional", "settings": "MTCC 7315, 24 h", "how_it_was_run": "as §4"}},
  "data": [
    {"smiles": "CCCCCCCCC[C@H](O)[C@H](N)CO", "values": [
      {"measurement": "MIC", "setting": "Bacillus subtilis [1]", "value": 3.9, "unit": "µg/mL"},
      {"measurement": "MIC", "setting": "Candida albicans [2]", "value": 15.6, "unit": "µg/mL"},
      {"measurement": "MBC", "setting": "Pseudomonas aeruginosa [3]", "value": 15.6, "unit": "µg/mL"},
      {"measurement": "MFC", "setting": "Candida albicans [4]", "value": 31.2, "unit": "µg/mL"},
      {"measurement": "MFC", "setting": "Candida parapsilosis", "value": 62.5, "unit": "µg/mL"},
      {"measurement": "IC50", "setting": "[5]", "value": 33.6, "unit": "µM"},
      {"measurement": "MIC", "setting": "Pseudomonas aeruginosa [6]", "value": 7.8, "unit": "µg/mL"},
      {"measurement": "MIC", "setting": "Micrococcus luteus [7]", "value": 3.9, "unit": "µg/mL"},
      {"measurement": "MFC", "setting": "Pichia kudriavzevii", "value": 15.6, "unit": "µg/mL"},
      {"measurement": "INH", "setting": "Pseudomonas aeruginosa [8]", "value": 3.9, "unit": "µg/mL"},
      {"measurement": "IC50", "setting": "Staphylococcus aureus [9]", "value": 2.1, "unit": "µg/mL"},
      {"measurement": "MBC", "setting": "Staphylococcus aureus [10]", "value": 7.8, "unit": "µg/mL"},
      {"measurement": "MIC", "setting": "[11]", "value": 31.2, "unit": "µg/mL"},
      {"measurement": "MIC", "setting": "Candida albicans [12]", "value": 31.2, "unit": "µg/mL"},
      {"measurement": "MFC", "setting": "Candida albicans [13]", "value": 15.6, "unit": "µg/mL"},
      {"measurement": "MIC", "setting": "Staphylococcus aureus [14]", "value": 7.8, "unit": "µg/mL"},
      {"measurement": "MIC", "setting": "Escherichia coli [15]", "value": 7.8, "unit": "µg/mL"},
      {"measurement": "MFC", "setting": "Candida albicans [16]", "value": 31.2, "unit": "µg/mL"},
      {"measurement": "MIC", "setting": "Candida albicans [17]", "value": 15.6, "unit": "µg/mL"},
      {"measurement": "MBC", "setting": "Bacillus subtilis [18]", "value": 7.8, "unit": "µg/mL"},
      {"measurement": "IC50", "setting": "Raoultella planticola", "value": 9.2, "unit": "µg/mL"},
      {"measurement": "IC50", "setting": "Micrococcus luteus [19]", "value": 2.3, "unit": "µg/mL"},
      {"measurement": "MFC", "setting": "Nakaseomyces glabratus", "value": 15.6, "unit": "µg/mL"},
      {"measurement": "INH", "setting": "Escherichia coli [20]", "value": 4.6, "unit": "µg/mL"},
      {"measurement": "MIC", "setting": "Candida albicans [21]", "value": 15.6, "unit": "µg/mL"},
      {"measurement": "MFC", "setting": "Candida albicans [22]", "value": 62.5, "unit": "µg/mL"}
    ]}
  ]
}
